# Reference: ChEMBL document CHEMBL1147433, “Design of small molecule ketoamide-based inhibitors of cathepsin K” (Bioorg Med Chem Lett, 2004)
# Key:
# Cathepsin K [1] = target: T1, Cathepsin K (Homo sapiens, UniProt P43235); test: Inhibitory activity against human cathepsin K
# T1 sequence (P43235 whole entry): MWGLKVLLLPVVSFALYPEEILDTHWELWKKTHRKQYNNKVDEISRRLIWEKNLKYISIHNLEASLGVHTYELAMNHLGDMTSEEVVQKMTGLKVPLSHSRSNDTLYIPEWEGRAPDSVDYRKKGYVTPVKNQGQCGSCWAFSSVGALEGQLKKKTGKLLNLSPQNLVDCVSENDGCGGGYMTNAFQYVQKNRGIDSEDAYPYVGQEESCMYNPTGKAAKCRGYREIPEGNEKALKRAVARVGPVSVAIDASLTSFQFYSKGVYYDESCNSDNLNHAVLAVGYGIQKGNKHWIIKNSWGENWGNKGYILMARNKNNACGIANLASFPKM
# Procedure, shortened: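 Recombinant human cathepsin K activity was measured by fluorescence with Cbz-Phe-Arg-AMC as the substrate, in 100 mM NaOAc, 10 mM DTT and 120 mM NaCl at pH 5.5. IC50 values are the mean of two or three inhibition assays. Individual data points within each experiment fell within a 3-fold range of each other.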
# [2] = Half-life in rat; assay type: ADME, organism-based; settings: in vivo
# [3] = PAPP (membrane permeability) in dog kidney cell monolayer assay; assay type: ADME, Canis lupus familiaris; settings: read-out: Activity
# Cathepsin K [4] = target: T2, Cathepsin K (Rattus norvegicus, UniProt O35186); test: Inhibitory activity against rat cathepsin K
# T2 sequence (O35186 whole entry): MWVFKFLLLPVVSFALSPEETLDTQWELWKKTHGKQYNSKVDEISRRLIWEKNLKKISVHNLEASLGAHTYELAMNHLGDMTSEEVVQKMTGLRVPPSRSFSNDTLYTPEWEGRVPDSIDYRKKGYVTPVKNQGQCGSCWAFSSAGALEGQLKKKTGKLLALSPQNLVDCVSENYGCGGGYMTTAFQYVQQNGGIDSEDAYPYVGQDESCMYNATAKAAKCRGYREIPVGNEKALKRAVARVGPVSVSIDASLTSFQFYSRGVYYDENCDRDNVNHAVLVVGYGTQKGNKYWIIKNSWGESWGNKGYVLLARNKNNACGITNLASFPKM
# [5] = Clearance in rat; assay type: ADME, organism-based; settings: in vivo, read-out: Clearance (C1)
# [6] = Vss in rat; assay type: ADME, organism-based; settings: in vivo, read-out: Vss
# [7] = Oral bioavailability in rat; assay type: ADME, organism-based; settings: in vivo
SMILES,IC50 (Cathepsin K [1]) [nM],further results
CCCC[C@H](NC(=O)O[C@@H](CCc1ccccc1)C(C)(C)C)C(=O)C(=O)N[C@H](C)c1ccccc1,912,–
CCCC[C@H](NC(=O)O[C@@H](CCCc1ccccc1)C(C)(C)C)C(=O)C(=O)N[C@H](C)c1ccccc1,1400,–
CCCC[C@H](NC(=O)OC(CCC)CCC)C(=O)C(=O)N[C@H](C)c1ccccc1,32,–
CCCC[C@H](NC(=O)OC(C)(C)C)C(=O)C(=O)NC(C)(C)C,> 100000,–
CCCC[C@H](NC(=O)OC(C(C)(C)C)C(C)(C)C)C(=O)C(=O)N[C@H](C)c1ccccc1,0.71,–
CCCC[C@H](NC(=O)OC(C)(C)C)C(=O)C(=O)N[C@H](C)c1ccccc1,1200,–
CCCC[C@H](NC(=O)O[C@H](CCc1ccccc1)C(C)(C)C)C(=O)C(=O)N[C@H](C)c1ccccc1,1.1,–
CCCC[C@H](NC(=O)O[C@H](CCCc1ccccc1)C(C)(C)C)C(=O)C(=O)N[C@H](C)c1ccccc1,0.79,–
CCCC[C@H](NC(=O)OC(C)(C)C)C(=O)C(=O)NCC,18000,–
CCCC[C@H](NC(=O)OC(C)(C)C)C(=O)C(=O)Nc1ccccc1,6300,–
CCCC[C@H](NC(=O)OC(C)(C)C)C(=O)C(=O)NCCc1ccccc1,5000,–
CCCC[C@H](NC(=O)OC(C)(C)C)C(=O)C(=O)NCc1ccccc1,2900,–
CCCC[C@H](NC(=O)OC(C)(C)C)C(=O)C(=O)NCc1cccs1,3400,–
CCCC[C@H](NC(=O)OC(CC(C)C)CC(C)C)C(=O)C(=O)N[C@H](C)c1ccccc1,69,–
CCCC[C@H](NC(=O)OC(C(C)C)C(C)C)C(=O)C(=O)N[C@H](C)c1ccccc1,–,half-life [2]: 4.83 h; Papp [3]: 5.7 ×10⁻⁶ cm/s; IC50 (Cathepsin K [4]): 20 nM; clearance [5]: 8.7 mL/min/kg; Vd [6]: 1.9 L/kg; bioavailability [7]: 3%
CCCC[C@H](NC(=O)OC(CC)CC)C(=O)C(=O)N[C@H](C)c1ccccc1,76,–
CCCC[C@H](NC(=O)OC(C1CCCC1)C1CCCC1)C(=O)C(=O)N[C@H](C)c1ccccc1,6.3,–
CCCC[C@H](NC(=O)OC(C)(C)C)C(=O)C(=O)N(C)[C@H](C)c1ccccc1,> 100000,–
CCCC[C@H](NC(=O)OCC(C)(C)C)C(=O)C(=O)N[C@H](C)c1ccccc1,34,–
CCCC[C@H](NC(=O)OC(C)(C)C)C(=O)C(=O)N[C@@H](C)c1ccccc1,4200,–
CCCC[C@H](NC(=O)OC(C)(C)C)C(=O)C(N)=O,5900,–
CCCC[C@H](NC(=O)OC(C)(C)C)C(=O)C(=O)NC,21000,–
CCCC[C@H](NC(=O)OC(C)(C)C)C(=O)C(=O)NC(C)C,9100,–
CCCC[C@H](NC(=O)OC(C)C(C)(C)C)C(=O)C(=O)N[C@H](C)c1ccccc1 (some centres undefined),20,–
